Holding throughout (type): functional
Test [1] relates to Mus musculus. Put plainly: Inhibition of spontaneous locomotor activity, after 1 hour of peroral administration in mouse. The settings on record: po. A digest of the protocol: (§1)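 Mice in groups of five were dosed orally with gum arabic suspensions at 10 mL/kg after an overnight fast, with a vehicle control group. Locomotion was counted for 10 min in a photocell activity cage, in at least two groups per dose. ED50, by probit analysis, is the dose giving 50% inhibition against controls.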

For test [2], the system named is Mus musculus. The test is described as follows: Anticonvulsant activity against pentylenetetrazole-induced convulsions, after 5 hour of peroral administration in mouse at a dose of 40 mg/kg. The settings on record: route oral. A digest of the protocol: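 Male mice dosed orally (arabic gum, 10 mL/kg) 1 or 5 h before challenge with tryptamine 100 mg/kg iv, pentylenetetrazol 110 mg/kg ip, or maximal electroshock. Protection means no bilateral forepaw clonic seizures and head twitches (tryptamine) or no tonic hind-limb extension (others). ED50 protects 50% of mice.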

The subject of test [3] is Rattus norvegicus. The test is described as follows: Antagonistic activity against apomorphine-induced stereotypy, after 5 hour of peroral administration in rats at a dose of 100 mg/kg. The settings on record: route oral. In a few lines:
(§2)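 Male rats fasted overnight and given oral doses in arabic gum suspension (10 mL/kg) 1 h, or 1 and 5 h, before challenge. Apomorphine 3 mg/kg iv, with stereotypy observed 20 min later. ED50 is the dose inhibiting stereotypy in 50% of rats, per Janssen's method. Parenthetical entries give the maximal dose and percent activity.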

For test [4], the system named is Mus musculus. The test is described as follows: Anticonvulsant activity against electroshock-induced convulsions, after 5 hour of peroral administration in mouse at a dose of 40 mg/kg. The settings on record: route oral. In a few lines: (§3)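 Compounds were dosed as bases suspended in arabic gum at 10 mL/kg orally, after an overnight fast, with vehicle controls. Protection meant no bilateral forepaw clonic seizures or head twitches (tryptamine), or no tonic hind-limb extension (the other two). ED50 is the dose protecting 50%, by probit analysis.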

The subject of test [5] is Mus musculus. The test is described as follows: Inhibition of spontaneous motor activity after 1 hour of peroral administration in mouse. The settings on record: po. In a few lines: as §1
For test [6], the system named is Mus musculus. Put plainly: Contractile activity in skeletal muscles, after 1 hour of peroral administration in mouse at dose 30 mg/kg. The settings on record: Muscle tissue, route oral. In a few lines: (§4)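 Male mice were placed for 1 h on a 60° inclined wire screen just after dosing and 4 h later. In a second test, trained mice hung by the forepaws from a horizontal 1.8 mm wire 15 cm up; normal mice touch it with a hind paw within 2 s and stay ≥1 min. ED50 is the dose making 50% fall. Dosing was oral in gum arabic suspension at 10 mL/kg after an overnight fast.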

Test [7] has as its system Mus musculus. Put plainly: Inhibitory activity against tremorine-induced tremors, after 5 hour of peroral administration in mouse. The settings on record: po.
Test [8] has as its system Mus musculus. The test is described as follows: Anticonvulsant activity against pentylenetetrazole-induced convulsions, after 1 hour of peroral administration in mouse at a dose of 9.4 mg/kg. The settings on record: route oral. A digest of the protocol: as §3
Test [9] concerns Rattus norvegicus. Put plainly: Activity to evoke catalepsy in rats, by administering perorally at a dose of 200 mg/kg. Particulars: route oral. In a few lines:
(§5)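 Rats fasted overnight and given oral doses in arabic gum suspension (10 mL/kg), 1 h before screening or 1 and 5 h before profile testing. Forelegs placed on a horizontal bar 7 cm high, three times at 5-min intervals. Immobility of at least 15 s counts as catalepsy. ED50 is the dose giving catalepsy in 50% of rats, by probit analysis. Parenthetical entries give the maximal dose and percent activity.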

The test system of test [10] is Rattus norvegicus. The test is described as follows: Antagonistic activity against apomorphine-induced stereotypy in rats, by administering perorally at a dose of 100 mg/kg. Particulars: route oral. A digest of the protocol:
as §2

The test system of test [11] is Mus musculus. Put plainly: Effect on skeletal muscle tone, after 5 hour of peroral administration in mouse at a dose of 200 mg/kg. The settings on record: Muscle tissue, route oral. A digest of the protocol: as §4
In test [12] the test system is Mus musculus. The test is described as follows: Potentiation against pentobarbital-induced sleeping, after 5 hour of peroral administration in mouse at a dose of 100 mg/kg. Particulars: route oral. In a few lines:
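Female mice fasted overnight, dosed orally 1 or 5 h beforehand as arabic gum suspension, 10 mL/kg, with vehicle controls. Subhypnotic pentobarbital 10 mg/kg iv; 3 min later placed on back, effect scored as complete loss of righting reflex for at least 15 s. ED50 = dose producing this in 50% of mice, probit analysis.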

In test [13] the test system is Rattus norvegicus. The test is described as follows: Inhibitory activity against norepinephrine-induced lethality, after 5 hour of peroral administration in rat at a dose of 40 mg/kg. Particulars: route oral. In a few lines: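 Rats (80–90 g) dosed orally (arabic gum, 10 mL/kg) 1 or 5 h before norepinephrine 0.5 mg/kg iv, which kills unprotected rats within 30 min. ED50 is the dose protecting 50% of rats from lethality, by probit analysis.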

For test [14], the system named is Mus musculus. Put plainly: Anticonvulsant activity against electroshock-induced convulsions, after 5 hour of peroral administration in mouse at a dose of 100 mg/kg. The settings on record: route oral. A digest of the protocol:
as §3

For test [15], the system named is Rattus norvegicus. Put plainly: Activity to evoke catalepsy, after 1 hour of peroral administration in rats at a dose of 200 mg/kg. The settings on record: route oral. A digest of the protocol: as §5
The subject of test [16] is Rattus norvegicus. The test is described as follows: Inhibition against conditioned avoidance response, after 1 hour of peroral administration in rats at a dose of 40 mg/kg. The settings on record: route oral. In a few lines:
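Male rats were trained in a shuttle box to avoid grid-floor shock by crossing compartments during a warning period. Dosing was oral as a gum arabic suspension at 10 mL/kg after an overnight fast. Percent inhibition was computed against a pretraining test. ED50 is the dose giving 50% inhibition.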

In test [17] the test system is Mus musculus. Put plainly: Activity of inclined screen in mouse, after 5 hour of peroral administration in mouse at a dose of 100 mg/kg. Particulars: route oral. In a few lines:
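Male mice dosed orally (arabic gum suspension, 10 mL/kg, fasted overnight) 1 or 5 h before testing. Placed for 1 h on a wire screen bent at 60° to the horizontal. Ataxic or miorelaxed mice slide off. ED50 is the dose at which 50% of mice fall, by probit analysis. Ten animals per dose, with vehicle controls.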

Test [18] concerns Mus musculus. Put plainly: Anticonvulsant activity against tryptamine-induced convulsions, after 5 hour of peroral administration in mouse at a dose of 40 mg/kg. Particulars: route oral. In a few lines: as §3
The test system of test [19] is Mus musculus. The test is described as follows: Anticonvulsant activity against electroshock-induced convulsions, after 5 hour of peroral administration in mouse at dose of 100 mg/kg. The settings on record: route oral. In a few lines: as §3
Test [20] relates to Mus musculus. The test is described as follows: Anticonvulsant activity against pentylenetetrazole-induced convulsions, after 1 hour of peroral administration in mouse at dose of 100 mg/kg. The settings on record: route oral. In a few lines: as §3
Test [21] concerns Mus musculus. Put plainly: Inhibitory activity against tremorine-induced salivation, after 5 hour of peroral administration in mouse at dose of 60 mg/kg. The settings on record: route oral. In a few lines:
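Male mice fasted overnight, dosed orally with arabic gum suspension (10 mL/kg) 1 or 5 h before test, vehicle controls included. Tremorine 20 mg/kg ip given 1 h after compounds; central (tremor) and peripheral (salivation) parasympathetic signs recorded. ED50 = dose protecting 50% of animals, by probit analysis.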

Each structure is given as a SMILES string.

The results in this text go back to ChEMBL document CHEMBL1124344, “5-Piperazinylalkyl-2(3H)-oxazolones with neuroleptic activity” (J Med Chem, 1989).

The ED50 is the dose that gives a 50% effect, or the effect in half of the subjects. The low end stands for an effect at a small dose, the high end for a need for a large dose. Usually inhibition in vivo stands for the share of the control response that was lost under treatment.

For `CN(C)CCCN1c2ccccc2Sc2ccc(Cl)cc21` [CHLORPROMAZINE], in the test with Mus musculus [1], the 50% effect level (ED50) was put at a dose of 2.9 mg/kg.

Take `COc1ccccc1N1CCN(CCCC(=O)c2ccc(F)cc2)CC1` [FLUANISONE]: the inhibition in vivo at 40 mg/kg in the test with Mus musculus [2] and in the test with Mus musculus [4] was 0% in each case. Also, the inhibition in vivo at 100 mg/kg with Rattus norvegicus [3] stood at 0%. In the test on Mus musculus [5], the ED50 is 7.7 mg/kg.

The compound `O=C(CCCN1CCC(O)(c2ccc(Cl)cc2)CC1)c1ccc(F)cc1` [HALOPERIDOL] yielded an inhibition in vivo at 30 mg/kg in the test with Mus musculus [6] of 0%. The same compound registered a 50% effective dose (ED50) in the test on Mus musculus [7] of 20 mg/kg. In addition, the inhibition in vivo at 9.4 mg/kg in the test on Mus musculus [8] amounted to 0%.

Consider `O=c1[nH]c(-c2ccc(F)cc2)c(CCN2CCN(c3cc(Cl)cc(Cl)c3)CC2)o1` [LODIPERONE], for which the inhibition in vivo at 200 mg/kg with Rattus norvegicus [9], in the test on Mus musculus [11] and in the test on Rattus norvegicus [15] was 0% each time. For the same compound, the inhibition in vivo at 100 mg/kg in the test on Rattus norvegicus [10], in the test with Mus musculus [12], with Mus musculus [14] and in the test with Mus musculus [17] was 0% in each case. Moreover, the inhibition in vivo at 40 mg/kg in the test on Rattus norvegicus [13] was 10%; in the test with Rattus norvegicus [16] it was 44%; with Mus musculus [18], 0%.

For the compound `COc1ccccc1N1CCN(CCc2oc(=O)[nH]c2-c2ccc(F)cc2)CC1` [ZOLOPERONE], the inhibition in vivo at 100 mg/kg in the test with Mus musculus [19] and with Mus musculus [20] was 0% in each case. Further, the inhibition in vivo at 60 mg/kg with Mus musculus [21] stood at 0%.
